Measured values as given in ChEMBL document CHEMBL4028833, “Novel non-trimethoxylphenyl piperlongumine derivatives selectively kill cancer cells” (Bioorg Med Chem Lett, 2017).
Calls of active or inactive are those of the source. The rule behind the calls is not given here.

Key:
A549 = assay: Antiproliferative activity against human A549 cells after 72 hrs by MTT assay; format: functional, cell-based; details: A549, 72 h
Summary of the method: (§1)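 Cell growth inhibition was read by MTT assay, and IC50 values were reported.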

HCT-116 [1] = assay: Antiproliferative activity against human HCT116 cells after 72 hrs by MTT assay; format: functional, cell-based; details: HCT-116, 72 h; summary of the method: as §1
MDA-MB-231 = assay: Antiproliferative activity against human MDA-MB-231 cells after 72 hrs by MTT assay; format: functional, cell-based; details: MDA-MB-231, 72 h; summary of the method: as §1
SK-HEP1 = assay: Antiproliferative activity against human SKHEP1 cells after 72 hrs by MTT assay; format: functional, cell-based; details: SK-HEP1, 72 h; summary of the method: as §1
U2OS = assay: Antiproliferative activity against human U2OS cells after 72 hrs by MTT assay; format: functional, cell-based; summary of the method: as §1
SAOS-2 [2] = assay: Antiproliferative activity against human Saos2 cells after 72 hrs by MTT assay; format: functional, cell-based; details: SAOS-2, 72 h; summary of the method: as §1
WI-38 = assay: Cytotoxicity against human W138 cells after 72 hrs by MTT assay; format: cell-based; details: WI-38, 72 h; summary of the method: as §1
HCT-116 [3] = assay: Induction of reactive oxygen species generation in human HCT116 cells at 10 uM after 1 hr by DCFH-DA dye-based fluorescence microscopic analysis; format: functional, cell-based
Summary of the method: (§2)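 ROS was imaged by fluorescence microscopy in HCT-116 and Saos-2 cells after 1 h treatment at 10 μM. DMSO-treated cells served as the control.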

SAOS-2 [4] = assay: Induction of reactive oxygen species generation in human Saos2 cells at 10 uM after 1 hr by DCFH-DA dye-based fluorescence microscopic analysis relative to control; format: functional; summary of the method: as §2
HCT-116 [5] = assay: Induction of reactive oxygen species generation in human HCT116 cells at 1 to 10 uM by DCFH-DA dye-based fluorescence microscopic analysis; format: functional, cell-based; details: TDE = time-dependent effect
Summary of the method: (§3)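 Cellular ROS was imaged by fluorescence microscopy in HCT-116 and Saos-2 cells. Cells were treated at 1, 5 and 10 μM for 1 h and 3 h, with a DMSO control.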

SAOS-2 [6] = assay: Induction of reactive oxygen species generation in human Saos2 cells at 1 to 5 uM after 1 to 3 hrs by DCFH-DA dye-based fluorescence microscopic analysis; format: functional, cell-based; summary of the method: as §3
SAOS-2 [7] = assay: Induction of reactive oxygen species generation in human Saos2 cells at 1 to 10 uM DCFH-DA dye-based fluorescence microscopic analysis; format: functional, cell-based; details: TDE = time-dependent effect; summary of the method: as §3
HCT-116 [8] = assay: Induction of apoptosis in human HCT116 cells at 1 uM after 24 hrs by annexin V-FITC/propidium iodide staining-based flow cytometric method; format: functional
Summary of the method: (§4)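 Apoptosis was scored by fluorescence-activated cell sorting after 24 h treatment of HCT-116 and Saos-2 cells, with DMSO controls. Cell morphology was also examined. The percentage of apoptotic cells was reported at 1 and 5 μM.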

HCT-116 [9] = assay: Induction of apoptosis in human HCT116 cells at 5 uM after 24 hrs by annexin V-FITC/propidium iodide staining-based flow cytometric method; format: functional; summary of the method: as §4
SAOS-2 [10] = assay: Induction of apoptosis in human Saos2 cells at 1 uM after 24 hrs by annexin V-FITC/propidium iodide staining-based flow cytometric method; format: functional; summary of the method: as §4
SAOS-2 [11] = assay: Induction of apoptosis in human Saos2 cells at 5 uM after 24 hrs by annexin V-FITC/propidium iodide staining-based flow cytometric method; format: functional; summary of the method: as §4
HCT-116 [12] = assay: Cell cycle arrest in human HCT116 cells assessed as accumulation at G0/G1 phase after 24 hrs by propidium iodide staining based flow cytometric method; format: functional
HCT-116 [13] = assay: Cell cycle arrest in human HCT116 cells assessed as accumulation at S phase 1 to 5 uM after 24 hrs by propidium iodide staining based flow cytometric method; format: functional
SAOS-2 [14] = assay: Cell cycle arrest in human Saos2 cells assessed as accumulation at G2/M phase at 1 to 5 uM after 24 hrs by propidium iodide staining based flow cytometric method; format: functional
SAOS-2 [15] = assay: Cell cycle arrest in human Saos2 cells assessed as accumulation at S phase at 1 to 5 uM after 24 hrs by propidium iodide staining based flow cytometric method; format: functional
HCT-116 [16] = assay: Induction of reactive oxygen species generation in human HCT116 cells at 1 to 5 uM after 1 to 3 hrs by DCFH-DA dye-based fluorescence microscopic analysis; format: functional, cell-based; summary of the method: as §3
HCT-116 [17] = assay: Induction of apoptosis in human HCT116 cells after 24 hrs by annexin V-FITC/propidium iodide staining-based flow cytometric method; format: functional, cell-based; summary of the method: as §4
SAOS-2 [18] = assay: Induction of apoptosis in human Saos2 cells after 24 hrs by annexin V-FITC/propidium iodide staining-based flow cytometric method; format: functional, cell-based; summary of the method: as §4
HCT-116 [19] = assay: Cell cycle arrest in human HCT116 cells assessed as accumulation at G0/G1 phase at 1 to 5 uM after 24 hrs by propidium iodide staining based flow cytometric method; format: functional
HCT-116 [20] = assay: Cell cycle arrest in human HCT116 cells accumulation at G0/G1 phase at 1 to 5 uM after 24 hrs by propidium iodide staining based flow cytometric method

Work on `O=C(/C=C/c1cccnc1)N1CCC=C(Cl)C1=O` yielded an IC50 (A549) of 2.97 µM, an IC50 (HCT-116 [1]) of 2.36 µM and an IC50 (MDA-MB-231) of 2.97 µM. The IC50 (SK-HEP1) was 1.9 µM, the IC50 (U2OS) was 1.67 µM and the IC50 (SAOS-2 [2]) was 0.53 µM. For the same compound, the IC50 (WI-38) was 47 µM, the Activity (HCT-116 [3]) was “Active” and the “fold change (FC)” value (SAOS-2 [4]) was 2.

With `O=C1C(Cl)=CCCN1C(=O)c1cccnc1` the IC50 (A549) was 8.64 µM, the IC50 (HCT-116 [1]) was 3.84 µM and the IC50 (MDA-MB-231) was 4.83 µM. The IC50 (SK-HEP1) was 4.83 µM, the IC50 (U2OS) was 5.67 µM and the IC50 (SAOS-2 [2]) was 2.55 µM. For the same compound, the IC50 (WI-38) was 31 µM.

For `O=C(/C=C/C(=O)N1CCC=C(Cl)C1=O)N1CCC=C(Cl)C1=O`, the IC50 (A549) was 8.6 µM, the IC50 (HCT-116 [1]) was 4.2 µM and the IC50 (MDA-MB-231) was 5.04 µM. It also gave an IC50 (SK-HEP1) of 3.96 µM, an IC50 (U2OS) of 7.29 µM and an IC50 (SAOS-2 [2]) of 0.82 µM. It also gave an IC50 (WI-38) of 89.5 µM.

With `O=C1C(Cl)=CCCN1C(=O)c1ccncc1` the IC50 (A549) was > 100 µM, the IC50 (HCT-116 [1]) was > 100 µM and the IC50 (MDA-MB-231) was > 100 µM. For the same compound, the IC50 (SK-HEP1) was > 100 µM, the IC50 (U2OS) was > 100 µM and the IC50 (SAOS-2 [2]) was 89.9 µM. The IC50 (WI-38) was > 100 µM.

`O=C(/C=C/c1ccccc1)N1CCC=C(Cl)C1=O` gave an IC50 (A549) of 4.12 µM, an IC50 (HCT-116 [1]) of 1.67 µM and an IC50 (MDA-MB-231) of 1.67 µM. For the same compound, the IC50 (SK-HEP1) was 0.71 µM, the IC50 (U2OS) was 1.17 µM and the IC50 (SAOS-2 [2]) was 0.011 µM. For the same compound, the IC50 (WI-38) was 84.6 µM, the Activity (HCT-116 [3]) was “Active” and the “fold change (FC)” value (SAOS-2 [4]) was 2. The Activity (HCT-116 [5]) was “Tde”, the Activity (SAOS-2 [6]) was “Active” and the Activity (SAOS-2 [7]) was “Tde”. For the same compound, the Activity (HCT-116 [8]) was 16%, the Activity (HCT-116 [9]) was 17% and the Activity (SAOS-2 [10]) was 12.7%. For the same compound, the Activity (SAOS-2 [11]) was 21.5%, the Activity (HCT-116 [12]) was “Dose-dependent effect” and the Activity (HCT-116 [13]) was “Active”. For the same compound, the Activity (SAOS-2 [14]) was “inactive”, the Activity (SAOS-2 [15]) was “inactive” and the Activity (HCT-116 [16]) was “Active”. The Activity (HCT-116 [17]) was “Dose-dependent effect” and the Activity (SAOS-2 [18]) was “Dose-dependent effect”.

With `O=C1C(Cl)=CCCN1C(=O)c1cnc2ccccc2c1` the IC50 (A549) was 10.6 µM, the IC50 (HCT-116 [1]) was 10.2 µM and the IC50 (MDA-MB-231) was 8.68 µM. The IC50 (SK-HEP1) was 3.52 µM, the IC50 (U2OS) was 6.63 µM and the IC50 (SAOS-2 [2]) was 2.96 µM. For the same compound, the IC50 (WI-38) was > 100 µM.

In the case of `O=C1C(Cl)=CCCN1C(=O)c1ccco1`, the IC50 (A549) is reported as 18.6 µM, the IC50 (HCT-116 [1]) is reported as 5.89 µM and the IC50 (MDA-MB-231) is reported as 19.2 µM. For the same compound, the IC50 (SK-HEP1) was 13.6 µM, the IC50 (U2OS) was 8.6 µM and the IC50 (SAOS-2 [2]) was 3.86 µM. For the same compound, the IC50 (WI-38) was > 100 µM.

For `COc1cc(/C=C/C(=O)N2CCC=CC2=O)cc(OC)c1OC` [PIPLARTINE], the IC50 (A549) was 6.84 µM, the IC50 (HCT-116 [1]) was 7.34 µM and the IC50 (MDA-MB-231) was 10.6 µM. The IC50 (SK-HEP1) was 13.3 µM, the IC50 (U2OS) was 9.49 µM and the IC50 (SAOS-2 [2]) was 7.31 µM. For the same compound, the IC50 (WI-38) was > 100 µM, the Activity (HCT-116 [3]) was “Active” and the Activity (SAOS-2 [10]) was 26%. For the same compound, the Activity (SAOS-2 [11]) was 33%, the Activity (HCT-116 [13]) was “Active” and the Activity (SAOS-2 [14]) was “inactive”. The Activity (SAOS-2 [15]) was “inactive”, the Activity (HCT-116 [17]) was “Dose-dependent effect” and the Activity (SAOS-2 [18]) was “Dose-dependent effect”. For the same compound, the Activity (HCT-116 [19]) was “Active” and the Activity (HCT-116 [20]) was “Active”.

`O=C1C(Cl)=CCCN1C(=O)C1CC1c1ccccc1` (stereo unspecified) was tested, and the IC50 (A549) was 85.1 µM, the IC50 (HCT-116 [1]) was 64.5 µM and the IC50 (MDA-MB-231) was 65.1 µM. For the same compound, the IC50 (SK-HEP1) was 72.9 µM, the IC50 (U2OS) was 68.3 µM and the IC50 (SAOS-2 [2]) was 23.5 µM. The IC50 (WI-38) was > 100 µM.

With `O=C(C#Cc1ccccc1)N1CCC=C(Cl)C1=O` the IC50 (A549) was 7.93 µM, the IC50 (HCT-116 [1]) was 0.92 µM and the IC50 (MDA-MB-231) was 1.73 µM. For the same compound, the IC50 (SK-HEP1) was 1.19 µM, the IC50 (U2OS) was 1.12 µM and the IC50 (SAOS-2 [2]) was 0.42 µM. For the same compound, the IC50 (WI-38) was > 100 µM, the Activity (HCT-116 [3]) was “inactive” and the “fold change (FC)” value (SAOS-2 [4]) was 2.

With `O=C(/C=C/c1ccco1)N1CCC=C(Cl)C1=O` the IC50 (A549) was 8.3 µM, the IC50 (HCT-116 [1]) was 4.49 µM and the IC50 (MDA-MB-231) was 5.52 µM. It also gave an IC50 (SK-HEP1) of 1.27 µM, an IC50 (U2OS) of 1.47 µM and an IC50 (SAOS-2 [2]) of 0.28 µM. The IC50 (WI-38) was > 100 µM.

With `O=C1C(Br)=CCCN1C(=O)c1cnc2ccccc2c1` the IC50 (A549) was > 100 µM, the IC50 (HCT-116 [1]) was > 100 µM and the IC50 (MDA-MB-231) was > 100 µM. The IC50 (SK-HEP1) was 75.2 µM, the IC50 (U2OS) was 97.5 µM and the IC50 (SAOS-2 [2]) was 26.7 µM. The IC50 (WI-38) was > 100 µM.

Compound `O=C(/C=C/c1ccoc1)N1CCC=C(Cl)C1=O` has an IC50 (A549) of 11 µM, an IC50 (HCT-116 [1]) of 4.37 µM and an IC50 (MDA-MB-231) of 4.97 µM. It also gave an IC50 (SK-HEP1) of 2.78 µM, an IC50 (U2OS) of 2.26 µM and an IC50 (SAOS-2 [2]) of 1.15 µM. The IC50 (WI-38) was > 100 µM.
